Apaf1 activ: activates human Apaf-1 apoptosome. O14727. Apaf-1 apoptosome caspase-3 activation, DEVD-Rh110 fluorescence; hits give low values. activity change, negative = activation, % at 20 µM. hit rate 0.31% among 330,000. AID 489031;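 active = activity change at or below -40% at 20 µM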
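Material: biochemical Apaf-1 apoptosome reconstitution; Medium: 20 mM HEPES buffer, pH 7.5, containing CHAPS and BSA; Reagent: dATP, cytochrome c, and (Z-DEVD)2-Rh110 caspase-3 substrate; Times: 30 min preincubation, 50 min reaction, room temperature; Signal: Rh110 fluorescence, excitation 480 nm, emission 540 nm; Measure: Caspase-3 activity via Apaf-1.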
The depositor's hits bear a star. These entries were drawn from the full list.

SMILES	Apaf1 activ
CCC(C)(C)c1ccc(OCCCC[n+]2ccccc2)c(C(C)(C)CC)c1	51
OCCN1CCN(CCCN2c3ccccc3Sc3ccc(C(F)(F)F)cc32)CC1	48
CC1(C)C=C2C(=NN(c3ccccc3)C(N)=C2C#N)CO1	47
CCN1CCCC1CNC(=O)C1CCN(Cc2nc(-c3cccc(Br)c3)oc2C)CC1 (configuration not stated)	-90*
COc1ccc(S(=O)(=O)Nc2cc(SCC(=O)O)c(O)c3ccccc23)cc1	85
OCCN1CCN(CCCN2c3ccccc3Sc3ccc(Cl)cc32)CC1	46
COc1cc(C2C(C#N)=C(C)NC3=C2C(=O)c2ccccc23)cc(OC)c1OC (configuration not stated)	54
CC(=O)Nc1c(S(=O)(=O)c2ccccc2)c2nc3ccccc3nc2n1Cc1ccccc1	60
CSc1ccc(CN(C)C(=O)CSCC(=O)Nc2cc(C)on2)cc1	48
COc1ccc(NS(=O)(=O)c2cccc(C(=O)N/N=C/c3cn(-c4ccccc4)nc3-c3ccc(OC)cc3)c2)cc1	-45*
O=C(/C=C/c1ccc([N+](=O)[O-])cc1)/C=C/c1ccco1	43
Cc1cccc(C(=O)NC2C(=O)NNC2c2ccc(Cl)cc2)c1 (configuration not stated)	54
CCCCC(=O)NC(c1ccc(C(C)C)cc1)c1ccc2cccnc2c1O (configuration not stated)	-463*
CCOc1ccc(NS(=O)(=O)c2cc(C(=O)NCCCN3CCOCC3)ccc2C)cc1	65
O=C1C(Nc2ccccc2)=C(N2CCCCC2)C(=O)c2ccccc21	93
C1=CC2c3ccccc3NC(c3ccncc3)C2C1 (configuration not stated)	49
CC(=O)C1=C(O)C(=O)N(CCc2c[nH]c3ccccc23)C1c1ccco1 (configuration not stated)	43
CCn1cc(CN2CCC(n3nccc3NC(=O)c3cccc(F)c3)CC2)cn1	-302*
Cc1c(C#N)c(=O)oc2ccc3ccccc3c12	-97*
CCc1ccc(Nc2n[n+](-c3ccccc3)c(-c3c(Cl)cccc3Cl)s2)cc1	44
COc1cc(-c2c(C#N)c(=O)[nH]c3c2c(C)nn3-c2ccccc2)ccc1O	42
C=C(C)C(=O)Nc1cccc(C2=NOC3(C2)C[C@H](C(N)=O)N(C(=O)CC)C3)c1 (some centres not stated)	-271*
NC(=O)[C@H](Cc1cc2ccccc2s1)NC(=O)[C@@H]1CC2(CC(c3cccc(NC(=O)[C@@H]4CCC(=O)N4)c3)=NO2)CN1C(=O)/C=C/c1c(F)cccc1Cl (some centres not stated)	47
COc1cccc(/C=N/NC(=O)NC23CC4CC(CC(C4)C2)C3)c1O	40
CCCCOc1cc(C(=O)OCCN(CC)CC)ccc1N	3
SMILES	Apaf1 activ
O=C(OCC(=O)N1CCN(S(=O)(=O)c2ccccc2)CC1)c1ccc([N+](=O)[O-])o1	80
COc1ccc(/C=N/Nc2cc(C)nc3ccc(Br)cc23)cc1	55
Cc1cc(/C=N/n2cnnc2)c(C)n1-c1ccc(OCc2ccc(Cl)cc2Cl)cc1	46
NS(=O)(=O)c1ccc(CCNC(=O)CCS(=O)(=O)c2ccc(Br)cc2)cc1	-214*
O=C(NCCCO)Nc1ccc2nc(-c3ccco3)c(-c3ccco3)nc2c1	57
Cc1ccc(C(=O)N2CCCN(c3nc4cc5c(cc4cc3C#N)OCO5)CC2)cc1	67
COC(CNC(=O)c1ccc2c3c(onc13)-c1ccccc1C2=O)OC	73
COc1ccccc1N1CCN(C(=O)C(C)CS(=O)(=O)c2ccc3c(c2)NC(=O)CS3)CC1 (configuration not stated)	-428*
O=C1C=C(N2CCOCC2)c2ccccc2C1=O	98
CCOC(=O)c1nn(-c2ccccc2C)c(=O)c2c(N)scc12	47
CCOc1cc(CNc2ccc3cn[nH]c3c2)ccc1OC	85
CCC(CO)Oc1cc(NCc2ccc(F)cc2)c2ncn(C(C)C)c2c1 (configuration not stated)	43
C#CCOCCOCCOCCNc1nc(N2CCN(C(=O)CCCCCCCCCCNC(=O)[C@@H](CCSC)n3cc(CCO)nn3)CC2)nc(N2CCN(C(=O)CCCCCCCCCCNC(=O)[C@H](CCC(=O)O)n3cc(CCCCCN)nn3)CC2)n1	62
CCN(CC)CCOC(=O)c1ccc(NC(=O)CCCN2C(=O)/C(=C\c3cccs3)SC2=S)cc1	60
CC(C)C(C(=O)O)N1C(=O)/C(=C/C=C/c2ccco2)SC1=S (configuration not stated)	46
CCCCCCCCCCOC(=O)Cn1c(COc2ccccc2)[n+](C)c2ccccc21	73
Cc1[nH]n(-c2ccccc2)c(=O)c1N=Nc1nccs1	73
COc1cccc(-c2sc3ccccc3c2-c2ccc(OCCN3CCCCC3)cc2)c1	64
CCc1cc2c(nc1CC)CCN(CC/C(C)=N/OC[C@H]1O[C@H](c3ccccc3)C=C[C@@H]1Oc1ccc(OC)cc1)C2	43
COc1ccc(C(C)(C)C)cc1NC(=O)CNc1cccc2ccccc12	44
Oc1ccc(C[C@H]2CNCCN2CCCCC2CCCCC2)cc1	41
CC(C)C[C@H](NC(=O)c1nc[nH]c1C(=O)N[C@@H](CCCCN)C(=O)OC(C)(C)C)C(=O)OC(C)(C)C	43
Cc1ccc(N2C(=O)[C@@H]3[C@H](C2=O)C2c4ccccc4C=CN2[C@@H]3C(=O)c2ccco2)c(C)c1 (some centres not stated)	87
Cc1ccc(C(=O)N/C(=C\c2ccc(-c3ccccc3[N+](=O)[O-])o2)C(=O)NCCN(C)C)cc1	53
O=C(CCS(=O)(=O)c1ccc(Br)cc1)N1CCCCCC1	-283*
SMILES	Apaf1 activ
COC(=O)c1c(N)n(-c2ccc(NC(C)=O)cc2)c2nc3ccccc3nc12	49
Cc1ccc(N=Cc2cccc(O)c2O)c(C)c1	93
COc1ccc(-c2ccc(C(c3c(C)[nH][nH]c3=O)c3c(C)[nH][nH]c3=O)o2)c([N+](=O)[O-])c1	75
CCN1CCc2c(sc(NC(=O)c3ccc(C(=O)c4ccccc4)cc3)c2C(N)=O)C1	44
CC(=O)Nc1ccc(S(=O)(=O)NC2(C(F)(F)F)NC(=O)N(c3ccc(Cl)cc3)C2=O)cc1 (configuration not stated)	-58*
COc1ccc(CCNC(=O)c2ccc3nc(-c4ccco4)c(-c4ccco4)nc3c2)cc1OC	56
CN1CCN(S(=O)(=O)c2ccc(SCCOc3ccc(Cl)cc3)nc2)CC1	51
O=C1NC(Cc2ccc(O)cc2)c2nc3ccc(Cl)cc3c(=O)n2-c2ccc(Cl)cc21 (configuration not stated)	-42*
COc1cccc(OC)c1-c1nn2c(-c3cc(-c4ccccc4)n[nH]3)nnc2s1	53
O=C(CCS(=O)(=O)c1ccc(Br)cc1)Nc1cc(F)ccc1F	-129*
COc1ccc(CNC(=O)c2c(C)oc3c2C(=O)c2ccccc2C3=O)cc1	67
Nc1c(C(=O)NCc2ccccc2)c2nc3ccccc3nc2n1CCCN1CCOCC1	49
CCN(CC(=O)Nc1cc(S(=O)(=O)N2CCOCC2)ccc1Cl)Cc1ccccc1	42
CCCOc1ccc(C2C(C(=O)c3ccco3)=C(O)C(=O)N2CCN2CCOCC2)cc1OC (configuration not stated)	-492*
C#CCOCCOCCOCCNc1nc(N2CCN(C(=O)CCCCCCCCCCNC(=O)[C@H](CCCCN)n3cc(C[C@@H](C)CC)nn3)CC2)nc(N2CCN(C(=O)CCCCCCCCCCNC(=O)[C@H](CCCN=C(N)N)n3cc(C[C@@H](C)CC)nn3)CC2)n1	55
O=C(COC(=O)c1ccccc1Sc1ccc(C(F)(F)F)cc1[N+](=O)[O-])NC(=O)NC1CCCC1	40

Screens from PubChem.
